Reference: ChEMBL document CHEMBL1122647 (J Med Chem, 1984)
pIC50: −log10 of the molar value. Where “and” joins values, the source holds several entries; their conditions need not be identical. Equal entries are not always repeated.

Assays:
[1] = tested on: L1210; test: Compound was evaluated for its cytotoxicity against the L1210 murine leukemia cell culture; assay type: functional; conditions: Mus musculus, read-out: ID50 (the source's name)
[2] = tested on: Mus musculus; test: In vivo antitumor activity was evaluated against L1210 leukemia implanted mice by measuring percent increase in life span after intraperitoneal administration of compound at 0.06 mg/kg; assay type: functional
Outline: (§1)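 Male B6D2F1J mice, five per group, were implanted ip with 10^5 L1210 cells on day 0. Treatment began on day 1. Drug was given ip in sterile water, twice daily on days 1-4 and 7-10, and as a single double-dose injection on days 5 and 6. Survival was recorded in days (range, and median treated/control), with % ILS derived from it. Body-weight change at 7 days was also recorded.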

[3] = tested on: Mus musculus; test: In vivo antitumor activity was evaluated against L1210 leukemia implanted mice by measuring percent increase in life span after intraperitoneal administration of compound at 0.12 mg/kg; assay type: functional
Outline: (§2)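 Male B6D2F1J mice, five per group, were inoculated ip with 10^5 L1210 cells on day 0. Treatment began on day 1, given ip in sterile water twice daily on days 1-4 and 7-10, with a single double-dose injection on each of days 5 and 6. Read-outs were percent body weight change over 7 days, survival range in days, treated/control median survival, and percent increase in life span.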

[4] = tested on: Mus musculus; test: In vivo antitumor activity was evaluated against L1210 leukemia implanted mice by measuring percent increase in life span after intraperitoneal administration of compound at 0.24 mg/kg; assay type: functional; outline: as §1
[5] = tested on: Mus musculus; test: In vivo antitumor activity was evaluated against L1210 leukemia implanted mice by measuring T/C median after intraperitoneal administration of compound at 0.12 mg/kg; T/C median=14/8; assay type: functional; outline: as §2
[6] = tested on: Mus musculus; test: In vivo antitumor activity was evaluated against L1210 leukemia implanted mice by measuring T/C median after intraperitoneal administration of compound at 0.24 mg/kg; T/C median=19/8; assay type: functional; outline: as §1
[7] = tested on: Mus musculus; test: In vivo antitumor activity was evaluated against L1210 leukemia implanted mice by measuring 7-day weight change after intraperitoneal administration of compound at 0.06 mg/kg; assay type: functional
Outline: (§3)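 Groups of five male B6D2F1J mice were inoculated ip with 10^5 L1210 cells on day 0. Starting day 1, drug in sterile water was given ip bid on days 1-4 and 7-10, with a single double-dose injection on days 5 and 6. Percent body-weight change was recorded at day 7, along with survival range, median T/C and ILS.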

[8] = tested on: Mus musculus; test: In vivo antitumor activity was evaluated against L1210 leukemia implanted mice by measuring 7-day weight change after intraperitoneal administration of compound at 0.12 mg/kg; assay type: functional; outline: as §2
[9] = tested on: Mus musculus; test: In vivo antitumor activity was evaluated against L1210 leukemia implanted mice by measuring 7-day weight change after intraperitoneal administration of compound at 0.24 mg/kg; assay type: functional; outline: as §3
[10] = tested on: Mus musculus; test: In vivo antitumor activity was evaluated against L1210 leukemia implanted mice by measuring number of survival days after intraperitoneal administration of compound at 0.06 mg/kg at a range of 11-13; assay type: functional; outline: as §1
[11] = tested on: Mus musculus; test: In vivo antitumor activity was evaluated against L1210 leukemia implanted mice by measuring number of survival days after intraperitoneal administration of compound at 0.12 mg/kg at a range of 12-15; assay type: functional; outline: as §2
[12] = tested on: Mus musculus; test: In vivo antitumor activity was evaluated against L1210 leukemia implanted mice by measuring number of survival days after intraperitoneal administration of compound at 0.24 mg/kg at a range of 12-20; assay type: functional; outline: as §1
[13] = molecular target: T1, Dihydrofolate reductase (Mus musculus) (UniProt P00375)
T1 sequence (whole entry): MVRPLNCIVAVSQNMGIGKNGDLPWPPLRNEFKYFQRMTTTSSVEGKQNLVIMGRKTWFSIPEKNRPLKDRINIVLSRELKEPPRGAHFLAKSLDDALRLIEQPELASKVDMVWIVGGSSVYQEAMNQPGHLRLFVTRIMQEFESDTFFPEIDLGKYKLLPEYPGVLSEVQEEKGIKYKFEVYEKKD

[14] = tested on: Mus musculus; test: In vivo antitumor activity was evaluated against L1210 leukemia implanted mice by measuring percent increase in life span after intraperitoneal administration of compound at 16 mg/kg; assay type: functional; outline: as §1
[15] = tested on: Mus musculus; test: In vivo antitumor activity was evaluated against L1210 leukemia implanted mice by measuring percent increase in life span after intraperitoneal administration of compound at 32 mg/kg; assay type: functional; outline: as §1
[16] = tested on: Mus musculus; test: In vivo antitumor activity was evaluated against L1210 leukemia implanted mice by measuring number of survival days after intraperitoneal administration of compound at 32 mg/kg; at a range of 12-16; assay type: functional; outline: as §1
[17] = tested on: Mus musculus; test: In vivo antitumor activity was evaluated against L1210 leukemia implanted mice by measuring T/C median after intraperitoneal administration of compound at 16 mg/kg; T/C median=12/9; assay type: functional; outline: as §1
[18] = tested on: Mus musculus; test: In vivo antitumor activity was evaluated against L1210 leukemia implanted mice by measuring number of survival days after intraperitoneal administration of compound at 16 mg/kg; at a range of 11-14; assay type: functional; outline: as §1
[19] = tested on: Mus musculus; test: In vivo antitumor activity was evaluated against L1210 leukemia implanted mice by measuring 7-day weight change after intraperitoneal administration of compound at 32 mg/kg; assay type: functional; outline: as §3
[20] = tested on: Mus musculus; test: In vivo antitumor activity was evaluated against L1210 leukemia implanted mice by measuring 7-day weight change after intraperitoneal administration of compound at 16 mg/kg; assay type: functional; outline: as §3
[21] = tested on: Mus musculus; test: In vivo antitumor activity was evaluated against L1210 leukemia implanted mice by measuring T/C median after intraperitoneal administration of compound at 32 mg/kg; T/C median=13/9; assay type: functional; outline: as §1
[22] = tested on: Mus musculus; test: In vivo antitumor activity was evaluated against L1210 leukemia implanted mice by measuring T/C median after intraperitoneal administration of compound at 32 mg/kg; 22/9; assay type: functional; outline: as §2
[23] = tested on: Mus musculus; test: In vivo antitumor activity was evaluated against L1210 leukemia implanted mice by measuring number of survival days after intraperitoneal administration of compound at 32 mg/kg; range 21-24; assay type: functional; outline: as §2
[24] = tested on: Mus musculus; test: In vivo antitumor activity was evaluated against L1210 leukemia implanted mice by measuring T/C median after intraperitoneal administration of compound at 16 mg/kg; 21/9; assay type: functional; outline: as §2
[25] = tested on: Mus musculus; test: In vivo antitumor activity was evaluated against L1210 leukemia implanted mice by measuring number of survival days after intraperitoneal administration of compound at 16 mg/kg; range 19-21; assay type: functional; outline: as §2
[26] = tested on: Mus musculus; test: In vivo antitumor activity was evaluated against L1210 leukemia implanted mice by measuring percent increase in life span after intraperitoneal administration of compound at 1 mg/kg; assay type: functional; outline: as §1
[27] = tested on: Mus musculus; test: In vivo antitumor activity was evaluated against L1210 leukemia implanted mice by measuring percent increase in life span after intraperitoneal administration of compound at 0.5 mg/kg; assay type: functional; outline: as §1
[28] = tested on: Mus musculus; test: In vivo antitumor activity was evaluated against L1210 leukemia implanted mice by measuring percent increase in life span after intraperitoneal administration of compound at 0.75 mg/kg; assay type: functional; outline: as §1
[29] = tested on: Mus musculus; test: In vivo antitumor activity was evaluated against L1210 leukemia implanted mice by measuring T/C median after intraperitoneal administration of compound at 1 mg/kg; T/C median=21/9; assay type: functional; outline: as §1
[30] = tested on: Mus musculus; test: In vivo antitumor activity was evaluated against L1210 leukemia implanted mice by measuring number of survival days after intraperitoneal administration of compound at 1 mg/kg; at a range of 3-22; assay type: functional; outline: as §1
[31] = tested on: Mus musculus; test: In vivo antitumor activity was evaluated against L1210 leukemia implanted mice by measuring T/C median after intraperitoneal administration of compound at 0.5 mg/kg; T/C median=16/9; assay type: functional; outline: as §1
[32] = tested on: Mus musculus; test: In vivo antitumor activity was evaluated against L1210 leukemia implanted mice by measuring 7-day weight change after intraperitoneal administration of compound at 0.5 mg/kg; assay type: functional; outline: as §3
[33] = tested on: Mus musculus; test: In vivo antitumor activity was evaluated against L1210 leukemia implanted mice by measuring 7-day weight change after intraperitoneal administration of compound at 0.75 mg/kg; assay type: functional; outline: as §3
[34] = tested on: Mus musculus; test: In vivo antitumor activity was evaluated against L1210 leukemia implanted mice by measuring number of survival days after intraperitoneal administration of compound at 0.5 mg/kg; at a range of 15-18; assay type: functional; outline: as §1
[35] = tested on: Mus musculus; test: In vivo antitumor activity was evaluated against L1210 leukemia implanted mice by measuring number of survival days after intraperitoneal administration of compound at 0.75 mg/kg; at a range of 16-21; assay type: functional; outline: as §1
[36] = tested on: Mus musculus; test: In vivo antitumor activity was evaluated against L1210 leukemia implanted mice by measuring 7-day weight change after intraperitoneal administration of compound at 1 mg/kg; assay type: functional; outline: as §3
[37] = tested on: Mus musculus; test: In vivo antitumor activity was evaluated against L1210 leukemia implanted mice by measuring T/C median after intraperitoneal administration of compound at 0.75 mg/kg; T/C median=18/9; assay type: functional; outline: as §1
[38] = tested on: Mus musculus; test: In vivo antitumor activity was evaluated against L1210 leukemia implanted mice by measuring percent increase in life span after intraperitoneal administration of compound at 2 mg/kg; assay type: functional; outline: as §1
[39] = tested on: Mus musculus; test: In vivo antitumor activity was evaluated against L1210 leukemia implanted mice by measuring 7-day weight change after intraperitoneal administration of compound at 2 mg/kg; assay type: functional; outline: as §3
[40] = tested on: Mus musculus; test: In vivo antitumor activity was evaluated against L1210 leukemia implanted mice by measuring T/C median after intraperitoneal administration of compound at 1 mg/kg; T/C median=16/8; assay type: functional; outline: as §1
[41] = tested on: Mus musculus; test: In vivo antitumor activity was evaluated against L1210 leukemia implanted mice by measuring T/C median after intraperitoneal administration of compound at 2 mg/kg; T/C median=19/8; assay type: functional; outline: as §1
[42] = tested on: Mus musculus; test: In vivo antitumor activity was evaluated against L1210 leukemia implanted mice by measuring number of survival days after intraperitoneal administration of compound at 2 mg/kg; at a range of 16-20; assay type: functional; outline: as §1
[43] = tested on: Mus musculus; test: In vivo antitumor activity was evaluated against L1210 leukemia implanted mice by measuring T/C median after intraperitoneal administration of compound at 0.5 mg/kg; T/C median=15/8; assay type: functional; outline: as §1
[44] = tested on: Mus musculus; test: In vivo antitumor activity was evaluated against L1210 leukemia implanted mice by measuring number of survival days after intraperitoneal administration of compound at 0.5 mg/kg; at a range of 13-16; assay type: functional; outline: as §1
[45] = tested on: Mus musculus; test: In vivo antitumor activity was evaluated against L1210 leukemia implanted mice by measuring number of survival days after intraperitoneal administration of compound at 1 mg/kg; at a range of 13-17; assay type: functional; outline: as §1

Structure (SMILES): Nc1nc(N)c2nc(CNc3ccc(C(=O)N[C@@H](CCC(=O)O)C(=O)O)cc3)cnc2n1 [AMINOPTERIN]
- pIC50 [1]: 8.51
- Activity [2]: 50%
- Activity [3]: 75%
- Activity [4]: 138%
- Survival days [5]: 14
- Survival days [6]: 19
- Weight change [7]: 1%
- Weight change [8]: 3%
- Weight change [9]: -12%
- Survival days [10]: 11
- Survival days [11]: 12
- Survival days [12]: 12
- ID50 [13]: 0.04 µM

Structure (SMILES): CN(Cc1cnc2nc(N)nc(N)c2n1)c1ccc(C(=O)NC(CS(=O)(=O)O)C(=O)O)cc1 (centres undefined)
- pIC50 [1]: 6.47
- Activity [14]: 33%
- Activity [15]: 44%
- Survival days [16]: 12
- Survival days [17]: 12
- Survival days [18]: 11
- Activity [19]: -1%
- Weight change [20]: 2%
- Survival days [21]: 13
- ID50 [13]: 0.045 µM

Structure (SMILES): CN(Cc1cnc2nc(N)nc(N)c2n1)c1ccc(C(=O)NC(CCS(=O)(=O)O)C(=O)O)cc1 (centres undefined)
- pIC50 [1]: 6.74
- Activity ([14]; 16 mg/kg): 155% and 144%
- Survival days [22]: 22
- Survival days [23]: 21
- Survival days [24]: 21
- Weight change [19]: -12%
- Survival days [25]: 19
- Weight change [20]: -9%
- ID50 [13]: 0.041 µM

Structure (SMILES): CN(Cc1cnc2nc(N)nc(N)c2n1)c1ccc(C(=O)N[C@@H](CCC(=O)O)C(=O)O)cc1 [METHOTREXATE]
- pIC50 [1]: 7.92
- Activity [26]: 133%
- Activity [27]: 78%
- Activity [28]: 100%
- Survival days [29]: 21
- Survival days [30]: 3
- Survival days [31]: 16
- Weight change [32]: -1%
- Weight change [33]: -5%
- Survival days [34]: 15
- Survival days [35]: 16
- Weight change [36]: -8%
- Survival days [37]: 18

Structure (SMILES): Nc1nc(N)c2nc(CNc3ccc(C(=O)NC(CCS(=O)(=O)O)C(=O)O)cc3)cnc2n1 (centres undefined)
- pIC50 [1]: 7.51
- Activity [26]: 100%
- Activity [38]: 138%
- Activity [39]: -8%
- Activity [27]: 88%
- Survival days [40]: 16
- Survival days [41]: 19
- Survival days [42]: 16
- Survival days [43]: 15
- Weight change [32]: -1%
- Survival days [44]: 13
- Activity [36]: -8%
- Survival days [45]: 13
- ID50 [13]: 0.063 µM
